This is an account of results in ChEMBL document CHEMBL1130099, “Stabilized analogs of thymopentin. 2. 1,2- and 3,4-ketomethylene pseudopeptides” (J Med Chem, 1997).

Series [1] has as its system CCRF-CEM. Put plainly: Ability to bound CEM cell measured as competition for displacement of radiolabeled Thymopentin from the receptor. The format is functional, Homo sapiens. In a few lines:
(§1)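 CEM cells at 5×10^6 cells/0.1 mL binding buffer, given unlabeled peptide over 10^-6 to 10^-3 M plus radiolabeled thymopentin (548 000 cpm), 30 min at 25 °C. Diluted with ice-cold buffer, washed twice by centrifugation, bound counts by scintillation. Efficacy = (total thymopentin binding − counts after competition)/(reduction by authentic thymopentin); mean ± SEM over repeated trials.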

Series [2] has as its system CCRF-CEM. The series is described as follows: Binding efficacy expressed as counts remaining after competition was subtracted from total of Thymopentin and divided by the counts reduced by authentic Thymopentin. The format is functional, Homo sapiens. In a few lines: as §1
The species named for series [3] is Mus musculus. Put plainly: The plasma half life of compound was determined on heparin prepared by mouse plasma; Not degraded. Type of series: ADME. In a few lines: (§2)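 Half-life in heparinized mouse plasma: peptide incubated for variable times, then parent decrease and degradation products resolved and quantified by HPLC absorbance.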
The nature of series [4]: The plasma half life of compound was determined on heparin prepared by human plasma; Not degraded. The following applies: in vivo.
A short description of series [5]: The plasma half life of compound was determined on heparin prepared by human plasma.
Series [6] is described as follows: The plasma half life of compound was determined on heparin prepared by mouse plasma. The format is ADME. Put shortly: as §2
Series [7] can be described thus: The plasma half life of compound was determined on EDTA prepared by mouse plasma. Type of series: ADME. Put shortly: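 Peptide incubated in EDTA-treated mouse plasma for variable times. Loss of parent and appearance of degradation products quantified by HPLC with absorbance detection; half-life in min.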

In general, half-life refers to the time needed for the level to fall by half in the phase considered. High values mean slow decline, low ones rapid decline.

In series [1], `CC(C)[C@H](CC(=O)[C@H](CC(=O)O)NC(=O)[C@@H]1CCCN1C(=O)[C@H](N)CCCN=C(N)N)C(=O)N[C@@H](Cc1ccccc1)C(=O)O` gave a Binding competition of 1686 mean counts. The same molecule gave a Binding in series [2] of 72%.

In the case of `CCCC[C@H](CC(=O)[C@@H](N)CCCN=C(N)N)C(=O)N[C@@H](CC(=O)O)C(=O)N[C@@H](C(=O)N[C@@H](Cc1ccccc1)C(=O)O)C(C)C`, in series [1], the Binding competition worked out at 1713 mean counts. The same molecule had a Binding in series [2] of 71%.

Take `CC(C)[C@H](CC(=O)[C@H](CC(=O)O)NC(=O)[C@H](CCCCN)N(C)C(=O)[C@@H](N)CCCN=C(N)N)C(=O)N[C@@H](Cc1ccccc1)C(=O)O`: in series [1], the Binding competition came to 2820 mean counts. Moreover, the T1/2 result in series [3] and in series [4] was “Not degraded” in each case. For the same molecule, in series [2], the Binding is 13%.

Turning to `CC(C)[C@H](CC(=O)[C@H](CC(=O)O)NC(=O)[C@@H]1CCCN1C(=O)[C@H](N)CCCN=C(N)N)C(=O)N[C@@H](Cc1ccccc1)C(N)=O`, in series [1], the Binding competition was found to be 2692 mean counts. Besides, the Binding in series [2] stood at 20%.

Molecule `CCCC[C@H](CC(=O)[C@@H](N)CCCN=C(N)N)C(=O)N[C@@H](CC(=O)O)C(=O)N[C@H](C(=O)N[C@@H](Cc1ccccc1)C(=O)O)C(C)C` (stereo in doubt; 2a-A) registered a Binding competition in series [1] of 2222 mean counts. In series [5], this molecule came in with a half-life of 12.5 min. In series [2], the Binding came to 44%.

For the molecule `CCCC[C@H](CC(=O)[C@@H](N)CCCN=C(N)N)C(=O)N[C@@H](CC(=O)O)C(=O)N[C@H](C(=O)N[C@@H](Cc1ccccc1)C(=O)O)C(C)C` (stereo in doubt; 2a-B), in series [1], the Binding competition came to 2176 mean counts. The same molecule displayed a Binding in series [2] of 47%.

In series [1], `CCCC[C@H](CC(=O)[C@@H](N)CCCN=C(N)N)C(=O)N[C@@H](CC(=O)O)C(=O)N[C@H](C(=O)N[C@@H](Cc1ccccc1)C(=O)O)C(C)C` (stereo in doubt; 2a-C) returned a Binding competition of 2687 mean counts. This molecule yielded a Binding in series [2] of 20%.

`CCCC[C@H](CC(=O)[C@@H](N)CCCN=C(N)N)C(=O)N[C@@H](CC(=O)O)C(=O)N[C@H](C(=O)N[C@@H](Cc1ccccc1)C(=O)O)C(C)C` (stereo in doubt; 2a-D) had a Binding competition in series [1] of 2333 mean counts. Further, the Binding in series [2] stood at 39%.

`CCCC[C@H](CC(=O)[C@@H](N)CCCN=C(N)N)C(=O)N[C@@H](CC(=O)O)C(=O)N[C@H](C(=O)N[C@@H](Cc1ccccc1)C(N)=O)C(C)C` (stereo in doubt; 2b-A) displayed a Binding competition in series [1] of 3627 mean counts.

In series [1], `CCCC[C@H](CC(=O)[C@@H](N)CCCN=C(N)N)C(=O)N[C@@H](CC(=O)O)C(=O)N[C@H](C(=O)N[C@@H](Cc1ccccc1)C(N)=O)C(C)C` (stereo in doubt; 2b-B) registered a Binding competition of 3648 mean counts. Further, the Binding in series [2] is 0%.

For the molecule `CC(C)[C@H](CC(=O)[C@H](CC(=O)O)NC(=O)[C@H](CCCCN)NC(=O)[C@@H](N)CCCN=C(N)N)C(=O)N[C@@H](Cc1ccccc1)C(=O)O` (stereo in doubt; 3a-A), the Binding competition in series [1] worked out at 844 mean counts. Besides, the half-life amounted to 2.4 min in series [6], 2.7 min in series [5] and 5.8 min in series [7]. In series [2], this molecule yielded a Binding of 115%.

For `CC(C)[C@H](CC(=O)[C@H](CC(=O)O)NC(=O)[C@H](CCCCN)NC(=O)[C@@H](N)CCCN=C(N)N)C(=O)N[C@@H](Cc1ccccc1)C(=O)O` (stereo in doubt; 3a-B), the Binding competition in series [1] amounted to 1091 mean counts. This molecule also registered a Binding in series [2] of 103%.

`CCCC[C@H](NC(=O)[C@@H](N)CCCN=C(N)N)C(=O)N[C@@H](CC(=O)O)C(=O)C[C@H](C(=O)N[C@@H](Cc1ccccc1)C(=O)O)C(C)C` (stereo in doubt; 3b-A): the Binding competition in series [1] is given as 1232 mean counts. Further, the Binding in series [2] was 96%.

For the molecule `CCCC[C@H](NC(=O)[C@@H](N)CCCN=C(N)N)C(=O)N[C@@H](CC(=O)O)C(=O)C[C@H](C(=O)N[C@@H](Cc1ccccc1)C(=O)O)C(C)C` (stereo in doubt; 3b-B), the Binding competition in series [1] was 1447 mean counts. For the same molecule, in series [2], the Binding came out at 85%.

The molecule `C[C@H](CC(=O)[C@H](CC(=O)O)NC(=O)[C@H](CCCCN)NC(=O)[C@@H](N)CCCN=C(N)N)C(=O)N[C@@H](Cc1ccccc1)C(=O)O` (stereo in doubt; 3e-A) gave a Binding competition in series [1] of 2172 mean counts. Besides, the Binding in series [2] was determined as 47%.

Molecule `C[C@H](CC(=O)[C@H](CC(=O)O)NC(=O)[C@H](CCCCN)NC(=O)[C@@H](N)CCCN=C(N)N)C(=O)N[C@@H](Cc1ccccc1)C(=O)O` (stereo in doubt; 3e-B) had a Binding competition in series [1] of 2606 mean counts. The molecule also gave a Binding in series [2] of 24%.
